In assay [1] the target is Secreted aspartic protease 1 (Candida albicans) (UniProt P0CY26). Description: Inhibition of SAP1-dependent growth in Candida albicans SAP2MS4B expressing SAP1ex4A at 100 uM incubated in YCB-BSA medium. An outline of the steps: (§1)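 Overnight SD-medium (30°C) preculture diluted 1:100 into YCB-BSA (yeast carbon base plus 4 g/liter BSA as sole nitrogen source) adjusted to pH 4.0, with 50 μg/ml doxycycline to induce Tet-promoter SAP expression; incubated 30°C. Pepstatin A 7.3 μM or HIV protease inhibitors 100 μM (0.125% DMSO final); DMSO-only control. Growth followed as OD600 over time.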

The target of assay [2] is Secreted aspartic protease 8 (Candida albicans) (UniProt O42778). Description: Inhibition of SAP8-dependent growth in Candida albicans SAP2MS4B expressing SAP8ex4A at 100 uM incubated in YCB-BSA medium. An outline of the steps:
as §1

Assay [3] concerns the target Secreted aspartic protease 6 (Candida albicans) (UniProt P43095). Nature of the assay: Inhibition of SAP6-dependent growth in Candida albicans SAP2MS4B expressing SAP6ex4A at 100 uM incubated in YCB-BSA medium. A digest of the protocol: (§2)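 Overnight SD-medium (30°C) preculture diluted 1:100 into YCB-BSA (4 g/liter BSA as sole nitrogen source) adjusted to pH 5.0, with 25 μg/ml doxycycline inducing Tet-promoter SAP expression; incubated 37°C. Pepstatin A 7.3 μM or HIV protease inhibitors 100 μM (0.125% DMSO final); DMSO-only control. OD600 monitored over time.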

Assay [4] concerns the target T1, Secreted aspartic protease 5 (Candida albicans (strain SC5314 / ATCC MYA-2876) (Yeast)) (UniProt P43094).
T1 sequence (whole entry): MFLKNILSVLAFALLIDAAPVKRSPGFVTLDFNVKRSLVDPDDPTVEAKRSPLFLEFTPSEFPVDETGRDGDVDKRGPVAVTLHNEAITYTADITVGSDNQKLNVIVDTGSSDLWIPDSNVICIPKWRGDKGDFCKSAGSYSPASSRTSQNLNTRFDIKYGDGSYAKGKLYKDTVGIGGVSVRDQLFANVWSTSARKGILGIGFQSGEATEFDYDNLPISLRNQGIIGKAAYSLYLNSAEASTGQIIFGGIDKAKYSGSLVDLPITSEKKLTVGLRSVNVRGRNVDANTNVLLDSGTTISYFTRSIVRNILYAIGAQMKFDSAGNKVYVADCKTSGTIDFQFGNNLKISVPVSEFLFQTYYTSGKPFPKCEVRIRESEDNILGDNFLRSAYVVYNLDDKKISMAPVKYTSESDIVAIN
Nature of the assay: Inhibition of SAP5-dependent growth in Candida albicans SAP2MS4B expressing SAP5ex4A at 100 uM incubated in YCB-BSA medium. A digest of the protocol:
as §2

Assay [5] concerns the target Candidapepsin-4 (Candida albicans (strain WO-1) (Yeast)) (UniProt P43093). Description: Inhibition of SAP4-dependent growth in Candida albicans SAP2MS4B expressing SAP4ex4A at 100 uM incubated in YCB-BSA medium. A digest of the protocol:
as §2

Assay [6] addresses T2, Secreted aspartic protease 9 (Candida albicans) (UniProt O42779).
T2 sequence (whole entry): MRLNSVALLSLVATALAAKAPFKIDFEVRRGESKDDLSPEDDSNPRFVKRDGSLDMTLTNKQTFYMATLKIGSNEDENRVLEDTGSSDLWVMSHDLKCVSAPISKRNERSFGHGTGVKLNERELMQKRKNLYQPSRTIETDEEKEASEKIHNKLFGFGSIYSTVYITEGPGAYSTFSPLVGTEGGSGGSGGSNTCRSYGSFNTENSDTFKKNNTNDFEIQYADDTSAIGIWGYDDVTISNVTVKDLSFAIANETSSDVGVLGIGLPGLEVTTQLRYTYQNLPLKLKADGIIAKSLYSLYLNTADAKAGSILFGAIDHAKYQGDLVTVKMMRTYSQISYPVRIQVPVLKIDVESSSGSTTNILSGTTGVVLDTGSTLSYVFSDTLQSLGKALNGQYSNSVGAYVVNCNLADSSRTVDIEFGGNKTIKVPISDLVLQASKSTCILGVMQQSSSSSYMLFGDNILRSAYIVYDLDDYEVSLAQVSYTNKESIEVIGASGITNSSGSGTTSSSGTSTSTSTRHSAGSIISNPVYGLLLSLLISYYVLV
Description: Inhibition of SAP9-dependent growth in Candida albicans SAP2MS4B expressing SAP9deltaC493 at 100 uM incubated in YCB-BSA medium. An outline of the steps:
as §2

Assay [7] addresses T1, Secreted aspartic protease 5 (Candida albicans (strain SC5314 / ATCC MYA-2876) (Yeast)). Description: Inhibition of SAP5-dependent growth in Candida albicans SAP2MS4B expressing SAP5ex4A at 7.3 uM incubated in YCB-BSA medium. A digest of the protocol: as §2
Assay [8] has as its target Candidapepsin-4 (Candida albicans (strain WO-1) (Yeast)) (UniProt P43093). Description: Inhibition of SAP4-dependent growth in Candida albicans SAP2MS4B expressing SAP4ex4A at 7.3 uM incubated in YCB-BSA medium. An outline of the steps:
as §2

For assay [9], the target named is Secreted aspartic protease 6 (Candida albicans) (UniProt P43095). Description: Inhibition of SAP6-dependent growth in Candida albicans SAP2MS4B expressing SAP6ex4A at 7.3 uM incubated in YCB-BSA medium. A digest of the protocol: as §2
In assay [10] the target is Secreted aspartic protease 1 (Candida albicans) (UniProt P0CY26). Description: Inhibition of SAP1-dependent growth in Candida albicans SAP2MS4B expressing SAP1ex4A at 7.3 uM incubated in YCB-BSA medium. An outline of the steps:
as §1

Assay [11] addresses Secreted aspartic protease 3 (Candida albicans) (UniProt P0CY28). Description: Inhibition of SAP3-dependent growth in Candida albicans SAP2MS4B expressing SAP3ex4A at 7.3 uM incubated in YCB-BSA medium. A digest of the protocol:
as §1

The target in assay [12] is Secreted aspartic protease 8 (Candida albicans) (UniProt O42778). Nature of the assay: Inhibition of SAP8-dependent growth in Candida albicans SAP2MS4B expressing SAP8ex4A at 7.3 uM incubated in YCB-BSA medium. An outline of the steps:
as §1

Assay [13] deals with T2, Secreted aspartic protease 9 (Candida albicans). Nature of the assay: Inhibition of SAP9-dependent growth in Candida albicans SAP2MS4B expressing SAP9deltaC493 at 7.3 uM incubated in YCB-BSA medium. A digest of the protocol: as §2
The target of assay [14] is Secreted aspartic protease 2 (Candida albicans) (UniProt P0CS83). Description: Inhibition of SAP2-dependent growth in Candida albicans SAP2MS4B expressing SAP2ex4A at 100 uM incubated in YCB-BSA medium. An outline of the steps:
as §1

The target of assay [15] is Secreted aspartic protease 3 (Candida albicans) (UniProt P0CY28). Description: Inhibition of SAP3-dependent growth in Candida albicans SAP2MS4B expressing SAP3ex4A at 100 uM incubated in YCB-BSA medium. An outline of the steps: as §1

SMILES strings stand for the structures. Activity calls are given as the source filed them. The calls are words filed in the database; no cut-off is given here.

Chain of Secreted aspartic protease 1 (Candida albicans) (P0CY26 whole entry): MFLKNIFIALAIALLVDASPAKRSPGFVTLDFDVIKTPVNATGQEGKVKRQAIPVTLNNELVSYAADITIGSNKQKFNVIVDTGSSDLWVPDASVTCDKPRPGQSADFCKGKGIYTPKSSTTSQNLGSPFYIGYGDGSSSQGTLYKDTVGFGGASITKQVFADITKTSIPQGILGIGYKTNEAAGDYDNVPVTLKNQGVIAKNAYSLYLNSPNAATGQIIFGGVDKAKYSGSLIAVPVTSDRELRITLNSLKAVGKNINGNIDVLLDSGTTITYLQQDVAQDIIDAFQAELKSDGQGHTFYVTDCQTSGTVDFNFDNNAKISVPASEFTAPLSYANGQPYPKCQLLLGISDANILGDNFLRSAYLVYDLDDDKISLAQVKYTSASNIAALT
Chain of Secreted aspartic protease 6 (Candida albicans) (P43095 whole entry): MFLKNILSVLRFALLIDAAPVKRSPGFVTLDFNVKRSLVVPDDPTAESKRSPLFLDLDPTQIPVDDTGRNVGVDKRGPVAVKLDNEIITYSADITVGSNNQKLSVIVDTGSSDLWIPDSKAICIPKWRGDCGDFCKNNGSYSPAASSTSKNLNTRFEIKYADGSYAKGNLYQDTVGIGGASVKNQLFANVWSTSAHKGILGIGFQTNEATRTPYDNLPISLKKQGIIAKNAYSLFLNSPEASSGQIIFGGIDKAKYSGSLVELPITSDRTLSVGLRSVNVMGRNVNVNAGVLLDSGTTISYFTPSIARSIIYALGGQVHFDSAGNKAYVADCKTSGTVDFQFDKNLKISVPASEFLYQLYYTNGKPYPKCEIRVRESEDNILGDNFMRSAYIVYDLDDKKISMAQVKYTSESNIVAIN
Chain of Candidapepsin-4 (Candida albicans (strain WO-1) (Yeast)) (P43093 whole entry): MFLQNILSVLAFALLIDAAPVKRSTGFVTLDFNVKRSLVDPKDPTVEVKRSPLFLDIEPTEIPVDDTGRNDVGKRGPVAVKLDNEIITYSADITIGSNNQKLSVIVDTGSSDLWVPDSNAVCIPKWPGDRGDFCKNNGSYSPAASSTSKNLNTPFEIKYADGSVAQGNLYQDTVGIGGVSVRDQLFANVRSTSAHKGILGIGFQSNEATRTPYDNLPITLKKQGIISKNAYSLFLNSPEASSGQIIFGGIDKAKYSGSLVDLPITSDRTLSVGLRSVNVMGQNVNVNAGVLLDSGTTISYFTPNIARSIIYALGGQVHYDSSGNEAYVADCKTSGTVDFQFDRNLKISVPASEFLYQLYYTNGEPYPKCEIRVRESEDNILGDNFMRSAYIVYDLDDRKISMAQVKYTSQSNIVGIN
Chain of Secreted aspartic protease 8 (Candida albicans) (O42778 whole entry): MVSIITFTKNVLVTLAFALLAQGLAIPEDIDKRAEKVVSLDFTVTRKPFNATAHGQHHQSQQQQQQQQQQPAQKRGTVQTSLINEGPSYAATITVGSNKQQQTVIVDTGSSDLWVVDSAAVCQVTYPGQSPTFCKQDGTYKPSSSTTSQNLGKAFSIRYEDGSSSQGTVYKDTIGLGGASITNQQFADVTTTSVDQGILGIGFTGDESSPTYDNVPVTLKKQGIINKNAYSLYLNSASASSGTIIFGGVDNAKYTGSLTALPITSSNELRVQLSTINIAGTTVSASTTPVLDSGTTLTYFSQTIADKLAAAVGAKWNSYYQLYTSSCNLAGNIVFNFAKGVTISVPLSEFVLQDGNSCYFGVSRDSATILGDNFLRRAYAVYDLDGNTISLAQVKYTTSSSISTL
Chain of Secreted aspartic protease 3 (Candida albicans) (P0CY28 whole entry): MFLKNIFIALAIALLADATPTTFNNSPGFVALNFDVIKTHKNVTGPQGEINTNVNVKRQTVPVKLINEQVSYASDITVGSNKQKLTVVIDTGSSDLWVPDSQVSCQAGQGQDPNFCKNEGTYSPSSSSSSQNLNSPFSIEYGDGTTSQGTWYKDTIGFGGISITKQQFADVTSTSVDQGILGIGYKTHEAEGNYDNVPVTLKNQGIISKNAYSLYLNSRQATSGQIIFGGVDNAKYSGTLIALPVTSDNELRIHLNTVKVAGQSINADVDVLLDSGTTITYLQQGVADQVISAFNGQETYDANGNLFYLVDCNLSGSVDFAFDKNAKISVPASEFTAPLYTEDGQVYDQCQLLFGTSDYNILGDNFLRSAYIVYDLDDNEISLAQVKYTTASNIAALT
Chain of Secreted aspartic protease 2 (Candida albicans) (P0CS83 57-398 limits assumed): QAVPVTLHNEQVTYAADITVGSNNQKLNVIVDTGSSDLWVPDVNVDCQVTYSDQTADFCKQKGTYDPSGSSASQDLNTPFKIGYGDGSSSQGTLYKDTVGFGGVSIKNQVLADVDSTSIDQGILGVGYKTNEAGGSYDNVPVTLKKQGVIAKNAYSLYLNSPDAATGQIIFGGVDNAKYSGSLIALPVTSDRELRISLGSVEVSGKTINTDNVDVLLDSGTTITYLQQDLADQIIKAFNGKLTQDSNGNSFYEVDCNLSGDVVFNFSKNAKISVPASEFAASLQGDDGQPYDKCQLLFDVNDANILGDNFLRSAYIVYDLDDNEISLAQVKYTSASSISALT

As for `CC(C)(C)NC(=O)[C@@H]1C[C@@H]2CCCC[C@@H]2CN1C[C@@H](O)[C@H](Cc1ccccc1)NC(=O)[C@H](CC(N)=O)NC(=O)c1ccc2ccccc2n1`, in assay [1], the outcome was Active. Also, the result in [2], in assay [3], in assay [4], in [5] and in [6] was inactive.
In the case of `CC(C)CC(=O)N[C@H](C(=O)N[C@H](C(=O)N[C@@H](CC(C)C)[C@@H](O)CC(=O)N[C@@H](C)C(=O)N[C@@H](CC(C)C)[C@@H](O)CC(=O)O)C(C)C)C(C)C`, the result in assay [7], in assay [8], in assay [9], in assay [10], in assay [11] and in [12] was Active. Also, the outcome in assay [13] was Active.
In the case of `CC(C)c1nc(CN(C)C(=O)N[C@H](C(=O)N[C@@H](Cc2ccccc2)C[C@H](O)[C@H](Cc2ccccc2)NC(=O)OCc2cncs2)C(C)C)cs1`, the result in assay [1], in assay [14] and in assay [15] was Active. In addition, the outcome in assay [2], in assay [3], in assay [4], in [5] and in [6] was inactive.

(Values after ChEMBL document CHEMBL1152461, “Tetracycline-inducible expression of individual secreted aspartic proteases in Candida albicans allows isoenzyme-specific inhibitor screening” (Antimicrob Agents Chemother, 2008).)
